In the library only some 2.6% were active in any assay of this set; here they are far more common.
Platelet DG rel – modulates dense granule release in human platelets; 300,000 compounds, 0.22% hits; AID 1663; inhibition, %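 (compounds screened at 7.5 µM in platelet-rich plasma)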; human platelet-rich plasma, SFLLRN dense granule ATP release, luminescence;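 active = mean replicate score, as percent of positive control, at or above 50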
SENP7 inh – SENP7 protease inhibition; recombinant SENP7, Z-RLRGG-aminoluciferin luminescence, 40 min; inhibition, % at 5 µM; 330,000 compounds, 1.5% hits; AID 434973;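 active = inhibition above about 50% at the single test dose, limit read from the data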;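 note: plate controls were DMSO with enzyme for no effect and no enzyme buffer wells for full effect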
SENP6 block – blocks the human protease SENP6; Q9GZR1; Recombinant SENP6 catalytic domain, aminoluciferin luminescence; inhibition, % at 10 µM; 330,000 compounds, 1.8% hits;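 active = inhibition above about 50% at the single tested dose, limit read from the data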;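 note: plate controls were DMSO wells with enzyme for no effect and DMSO wells lacking enzyme for full effect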
SENP8 block-1 – blocks the human protease SENP8; inhibition, % at 10 µM; AID 2540; 330,000 compounds, 1.2% hits; purified SENP8, Z-RLRGG-aminoluciferin cleavage, luminescence; Q96LD8; in the data active = inhibition above about 50%
Target sequence (Q96LD8 whole entry, looked up): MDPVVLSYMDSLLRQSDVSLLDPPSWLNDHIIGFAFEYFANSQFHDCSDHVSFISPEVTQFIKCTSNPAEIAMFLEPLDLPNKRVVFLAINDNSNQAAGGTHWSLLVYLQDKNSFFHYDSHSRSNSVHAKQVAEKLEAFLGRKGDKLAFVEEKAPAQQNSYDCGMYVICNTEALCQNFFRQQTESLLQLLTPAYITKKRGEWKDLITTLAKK
SENP8 block-2 – blocks human SENP8 cleavage of Nedd8 substrate. Q96LD8. recombinant SENP8, Nedd8 substrate fluorescence. inhibition, % at 20 µM. 360,000 compounds, 0.64% hits. AID 602440; in the data active = inhibition mostly above about 40%, no sharp cut-off; inactive = mostly below about 27%
SENP1 inh – blocks the human SENP1 SUMO protease catalytic domain; inhibition, % at 10 µM; AID 624204; recombinant SENP1 catalytic domain, CyPet-SUMO1-YPet FRET cleavage; 360,000 compounds, 0.21% hits; Q9P0U3;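 active = inhibition at least 30% at 10 µM, raw YFP signal under a set limit, fluorescence ratio 0.5 to 1.5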;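 note: 0% = enzyme with DMSO and 100% = no enzyme wells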
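System: Recombinant human SENP1 catalytic domain, His6-tagged | Incubation: Enzyme reaction for 50 min at room temperature, dark | Medium: Tris pH 8 with BME, BSA, NP40 and catalase | Also added: 25 nM SUMO1 FRET substrate | Compound: 10 µM single point, 0.5% DMSO | Measured by: FRET fluorescence in CFP and YFP emission channels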
SENP8 conf – human SENP8 inhibition, confirmed. shares compounds with SENP7 inh. Recombinant SENP8, Z-RLRGG-aminoluciferin luminescence, 60 min. inhibition, % at 12.5 µM. 6,200 compounds, 40% hits;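 active = mean inhibition across replicates above about 50%, limit read from the data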
SENP6 conf – confirmation of human SENP6 protease inhibitors | shares compounds with SENP7 inh | recombinant SENP6, Z-RLRGG-aminoluciferin luminescence | inhibition, % at 12.5 µM | 6,200 compounds, 58% hits
SENP7 confirm – human SENP7 inhibition, confirmed | recombinant SENP7, Z-RLRGG-aminoluciferin luminescence, 40 min | shares compounds with SENP7 inh | 6,200 compounds, 69% hits | AID 488917 | inhibition, % at 12.5 µM
Casp3 SENP sel – selectivity test for SENP inhibitors: human caspase-3 inhibition; AID 488918; shares compounds with SENP7 inh; 6,200 compounds, 60% hits; purified caspase-3, Z-DEVD-aminoluciferin luminescence, 60 min; inhibition, % at 12.5 µM;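 active = mean inhibition above about 50%, limit read from the data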;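 note: plate controls were enzyme with DMSO for no effect and wells without caspase-3 for full effect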
Target sequence (P42574 28-227 limits assumed): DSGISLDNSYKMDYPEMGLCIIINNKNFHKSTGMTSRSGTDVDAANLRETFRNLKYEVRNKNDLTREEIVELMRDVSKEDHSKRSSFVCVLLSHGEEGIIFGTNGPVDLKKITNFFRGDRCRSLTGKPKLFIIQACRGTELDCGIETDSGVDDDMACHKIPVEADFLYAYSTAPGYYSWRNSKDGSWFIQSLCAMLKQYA
Luc interf – interferes with luciferase luminescence in SENP counter-screen. 6,200 compounds, 39% hits. inhibition, % at 12.5 µM. shares compounds with SENP7 inh. Pre-incubated SENP8/Z-RLRGG-aminoluciferin, luciferase luminescence interference. AID 488919;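 active = mean inhibition above about 50% when retested at one dose, limit read from the data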;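 note: plate controls were DMSO wells with completed reaction for no effect and substrate without enzyme for full effect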
An asterisk follows results filed as active.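 Rule for the calls, unless noted: active = mean inhibition above about 50% in the one-dose retest (limit read from the data); inactive = the rest.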

For O=C(CS(=O)c1ccc(Br)cc1)N1CCOCC1 (stereo not drawn) the results were Platelet DG rel -1, SENP7 inh 5, SENP6 block 3, SENP8 block-1 8, SENP8 block-2 12 and SENP1 inh -1.
For COc1ccc(-c2cn3c4c(sc3n2)CCCC4)cc1 the results were Platelet DG rel -6, SENP7 inh 53*, SENP6 block 57*, SENP8 block-1 46, SENP8 block-2 17, SENP1 inh 0, SENP8 conf 69*, SENP6 conf 68*, SENP7 confirm 89*, Casp3 SENP sel 54* and Luc interf 39.
O=C(/C=C/Nc1ccc(F)cc1F)c1ccc(Br)cc1 was read as Platelet DG rel -3, SENP7 inh 67*, SENP6 block 16, SENP8 block-1 0, SENP8 block-2 -64, SENP1 inh -101, SENP8 conf -6, SENP6 conf -3, SENP7 confirm -1, Casp3 SENP sel 17 and Luc interf 3.
N#CC1=C(N)Oc2cc(N)ccc2C1c1cccnc1 (stereo not drawn) was read as Platelet DG rel -10, SENP7 inh -4, SENP6 block -31, SENP8 block-1 -13, SENP8 block-2 -34 and SENP1 inh -29.
For CC(=O)Oc1ccc(-c2csc(Nc3ccccn3)n2)cc1 the results were SENP8 block-2 0 and SENP1 inh 2.
Screening CC1(c2ccccc2)NC(=O)N(CC(=O)Nc2ccccc2N2CCCCC2)C1=O (stereo not drawn) returned SENP7 inh 3, SENP6 block -9, SENP8 block-1 3, SENP8 block-2 3 and SENP1 inh 1.
`COc1ccccc1C(=O)Nc1ccc2c(c1)CCCN2C(=O)c1cccs1` gave Platelet DG rel 25, SENP7 inh 55*, SENP6 block 54*, SENP8 block-1 47, SENP8 block-2 3, SENP1 inh 2, SENP8 conf 66*, SENP6 conf 64*, SENP7 confirm 84*, Casp3 SENP sel 65* and Luc interf 58*.
For O=C(NC(=S)Nc1cc([N+](=O)[O-])ccc1O)c1ccc2c(c1)OCO2 the results were Platelet DG rel 12, SENP7 inh 81*, SENP6 block 90*, SENP8 block-1 89*, SENP8 block-2 21, SENP1 inh 3, SENP8 conf 93*, SENP6 conf 94*, SENP7 confirm 97*, Casp3 SENP sel 87* and Luc interf 77*.
Screening NC(c1ccc(F)c(F)c1)c1nc(-c2cc(F)cc(F)c2)cs1 (stereo not drawn) returned SENP8 block-2 8 and SENP1 inh 1.
For Cn1nc([N+](=O)[O-])nc1N1CCOCC1 the results were Platelet DG rel -4, SENP7 inh 10, SENP6 block 5, SENP8 block-1 61*, SENP8 block-2 -1, SENP1 inh 2, SENP8 conf -13, SENP6 conf 5, SENP7 confirm -3, Casp3 SENP sel -4 and Luc interf -3.
`COc1cccc(N/C=C/C(=O)c2ccc(OC)c(OC)c2)c1` gave Platelet DG rel 11, SENP7 inh 75*, SENP6 block 89*, SENP8 block-1 64*, SENP8 block-2 -271, SENP1 inh -64, SENP8 conf -9, SENP6 conf 70*, SENP7 confirm 93*, Casp3 SENP sel 70* and Luc interf 16.
Screening c1ccc(-c2nnc(-c3ccco3)o2)cc1 returned Platelet DG rel 0, SENP7 inh 44, SENP6 block 47, SENP8 block-1 16, SENP8 block-2 -78 and SENP1 inh 0.
For CCc1ccc2nc3sc(C(=O)O)cc3cc2c1 the results were Platelet DG rel 1, SENP7 inh 4, SENP6 block 50*, SENP8 block-1 37, SENP8 block-2 -33, SENP1 inh -1, SENP8 conf 58*, SENP6 conf 53*, SENP7 confirm 82*, Casp3 SENP sel 76* and Luc interf 67*.
CC(C)(CC(=O)O)CC(=O)NNc1ncccc1C#N was read as Platelet DG rel 10, SENP7 inh 7, SENP6 block 7, SENP8 block-1 13, SENP8 block-2 0 and SENP1 inh 1.
CCOC(=O)c1ccc(N/C=C/C(=O)c2ccccc2)cc1 was read as Platelet DG rel 24, SENP7 inh 95*, SENP6 block 93*, SENP8 block-1 84*, SENP8 block-2 -469, SENP1 inh -135, SENP8 conf 13, SENP6 conf 57*, SENP7 confirm 24, Casp3 SENP sel 67* and Luc interf 9.
For COc1cc(OC)cc(-c2nc3cc(C)ccc3o2)c1 the results were Platelet DG rel 10, SENP7 inh 98*, SENP6 block 97*, SENP8 block-1 94*, SENP8 block-2 -39, SENP1 inh -1, SENP8 conf 95*, SENP6 conf 97*, SENP7 confirm 101*, Casp3 SENP sel 94* and Luc interf 93*.
`Cc1ccsc1CN(C)CC(=O)Nc1ccccc1C(=O)NC1CC1` gave SENP7 inh -4, SENP6 block 7, SENP8 block-1 6, SENP8 block-2 -3 and SENP1 inh 2.
For COc1ccc(C(=O)Nc2ccccc2C(=O)N2CCCCC2C)cc1 (stereo not drawn) the results were Platelet DG rel -2, SENP7 inh 7, SENP6 block 12, SENP8 block-1 5, SENP8 block-2 13 and SENP1 inh 2.
`CC(NC(=O)CSC(=S)N1CCCC1)c1ccc(S(N)(=O)=O)cc1` (stereo not drawn) gave Platelet DG rel -9, SENP7 inh 3, SENP6 block 5, SENP8 block-1 1, SENP8 block-2 13 and SENP1 inh 3.

Source: PubChem BioAssay (several laboratories)
